Assay: Toxicity liver stage against HepG2, at 10uM
Format: cell-based
Design: test concentration 10 uM, cell line HepG2-A16-CD81EGFP
Settings: human, HepG2-A16-CD81EGFP cells; read-out: INHIBITION
Procedure, shortened: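 Uninfected HepG2-A16-CD81EGFP cells, 3 × 10^3 per well, 1536-well, plated on prespotted compound at 10 μM final, parasite-free screening media added to match infected plates; puromycin 10 μM positive, DMSO 0.5% negative; run in parallel with 48 h PbLuc assay at 37 °C, 5% CO2; viability by CellTiter-Glo luminescence, normalized to controls.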

SMILES	cytotoxicity at 10 µM [%]
CC(C)c1cccc(NC(=O)N2CC(N(C)C)C2)c1	9.12
N#Cc1ccc(NCc2cccc(OCC3CCCO3)c2)nc1 (configuration not stated)	1.25
CC(C)N(C)[C@@H]1CCN(S(C)(=O)=O)[C@H]1Cc1ccccc1	5.7
CCOC(C)c1nc(CN2CCN(CC(F)F)CC2)cs1 (configuration not stated)	-8.94
O=C1C[C@H]2[C@@H](CCN2Cc2ccccn2)N1Cc1cccnc1	4.88
NC(=O)c1cn(CC2CC2)c(C2CC2)n1	0.524
OC(COCc1ccco1)CN1CCC(Cn2cccn2)CC1 (configuration not stated)	-1.73
Cc1cc(NC(=O)CN(CC2CCOC2)C2CC2)no1 (configuration not stated)	1.65
Cc1noc(CN(C)CC(c2cccs2)N2CCOCC2)n1 (configuration not stated)	-0.524
CC(C)S(=O)(=O)N1CCC(c2[nH]ncc2S(C)(=O)=O)C1 (configuration not stated)	-21.5
Cc1c(Br)cccc1C(=O)NC(C)CN1CCCC1=O (configuration not stated)	-1.58
Cc1cc(CN2CCN(C(=O)NCCc3csc(C)n3)CC2)on1	-2.68
O=S1(=O)COCCN1CCOc1ccccc1	5.1
Cc1ccc(NC(=O)c2ccc(N3CCCCC3)nn2)c(Cl)c1	-10.7
CN1C(=O)CN(C(=O)c2ccc(=O)n(C)c2)c2ccccc21	-6.67
CCOCC1CN(C(=O)C2CCOCC2)Cc2cnn(C)c21 (configuration not stated)	-1.05
CN(Cc1n[nH]c2c1CCCC2)C(=O)c1cccc(CCC(C)(C)O)c1	-3.87
Cn1ccnc1CN(CCO)C(=O)c1cnc2ccccc2c1	1.39
O=C(c1ccsc1)N1CCOC2(CCN(Cc3cccnc3)CC2)C1	-3.12
CCN1CCc2[nH]cnc2C12CCN(C(=O)CCc1cccs1)CC2	0.688
Cc1ccc([C@@]2(O)CC[C@@H]3CN(S(=O)(=O)C(C)C)C[C@@H]32)cc1	-38.9
O=C(NC[C@]12COC[C@H]1CN(CC1CCOCC1)C2)c1ccco1	-72.1
O=C(CCCNC(=O)C1CC1)Nc1cnn(-c2ccccc2Cl)c1	-12.3

SMILES	cytotoxicity at 10 µM [%]
CCC[C@@H]1CN(Cc2nnc(-c3cccnc3)o2)C[C@H]1NC(C)=O	-4.89
CCOC(=O)c1coc(N2CCN(C(=O)c3cccc(OC)c3)CC2)n1	8.15
Cc1nc([C@H]2C[C@H]3CN(C(=O)c4ccoc4C)CC[C@@H]3O2)no1	0.369
Cc1cc(-c2cc(S(=O)(=O)N3C[C@H](C4CC4)[C@@H](N)C3)c(C)s2)on1	3.37
CCOCC(O)CNc1cncc(Br)c1 (configuration not stated)	4.21
CN(Cc1ccncc1)C1COC2(CCN(Cc3nccn3C)CC2)C1 (configuration not stated)	-98.7
NCC(c1cccnc1)N1CCOCC1 (configuration not stated)	4.32
N#CCc1ccc(NC(=O)N[C@H](CO)Cc2ccc(O)cc2)cc1	-1.8
Cc1cc(NC2CCC(=O)N(C)C2)n2nccc2n1 (configuration not stated)	-0.714
Cn1ncc2c(N[C@@H]3CS(=O)(=O)C[C@H]3O)nc(C(C)(C)C)nc21	-1.32
Cc1ccc(CC(=O)N2CCC(Nc3cccnn3)CC2)s1	-7.01
Cc1nn(C2CCS(=O)(=O)C2)c(O)c1Cc1ccccc1Cl (configuration not stated)	-45.7
Cc1nc(C)n(C2CCCN(C(=O)c3sccc3C3CC3)C2)n1 (configuration not stated)	-9.68
O=C1CC2(CCN(Cc3ccc4cccc(O)c4n3)CC2)CN1	-15.3
Cc1noc(C)c1-c1nc(C2CCCN(C(=O)C(C)C)C2)ccc1CO (configuration not stated)	0.983
O=C(c1cscn1)N1CCCC(n2cncn2)C1 (configuration not stated)	0.301
Cc1cc(NCc2cc3n(n2)CCCN(C(=O)C2CCC2)C3)ncn1	-136
Cc1ccc(C(C(=O)NCCc2nc(C)cc(=O)[nH]2)N(C)C)cc1 (configuration not stated)	1.92
CCc1ncc2c(n1)CN(CC(=O)Nc1nncs1)CC2	1.74
Cc1cc(C)n(C2CCCN(C(=O)COCC(F)(F)F)C2)n1 (configuration not stated)	-4.3
Cc1cc(C)cc(NC(=O)Nc2c(O)c3ccccc3oc2=O)c1	9.24
O=C(Cc1c[nH]c(=O)[nH]c1=O)N1CCCCC1CCc1ccccc1 (configuration not stated)	-9.05
Nc1cc2c(nn1)CCN(C(=O)c1cccc3c1OCO3)C2	-8.08

SMILES	cytotoxicity at 10 µM [%]
O=C(NCc1cn2c(n1)CN(Cc1ccncc1)CC2)C1CCC1	6.76
CN(C)CCO[C@H]1C[C@@H](O)C12CCN(c1cnccn1)CC2	3.79
Cn1nc2c(cc1=O)CN(Cc1coc(-c3cccs3)n1)CC2	-11.1
Cc1nn(C)c2cnn(Cc3ccc(C(=O)N4CCN(C)CC4)o3)c12	14.3
Cn1cnc2c1CCN(Cc1csc(C3CCCC3)n1)C2	-12.3
Cc1nc(C2CCCN2CCc2cccs2)no1 (configuration not stated)	10.4
CC1(C)CNC(=O)c2nc(CCN3CCOCC3)[nH]c2C1	-10.7
CCn1c(CN(C)C)nnc1C1CCN(Cc2ccc(C)s2)CC1	7.01
Cc1ccc(CN2CCNC(C(=O)NC3CC3)C2)cc1C (configuration not stated)	-3.41
O=C(C1CCOCC1)N1C[C@@H]2CC[C@H]1CN(C1Cc3ccccc3C1)C2	-0.317
O=C(c1ccccc1)N1Cc2nccn2CC(Cn2ncccc2=O)C1 (configuration not stated)	10.4
Cc1nc(C2CCCN(C(=O)COCc3ccccc3)C2)no1 (configuration not stated)	-2
COCCn1c2c(ccc1=O)CC(NCc1cnn(C)c1)CC2 (configuration not stated)	-103
Cc1csc(C2CCCCN2C(=O)c2cnn3ccc(C)nc23)n1 (configuration not stated)	-5.85
CC(C)NC(=O)N1CCOC2(CNC2)C1	-0.479
CN1CCOC(C(=O)Nc2ccc3[nH]nnc3c2)C1 (configuration not stated)	6.77
CC(C)(C)Nc1nc(-c2cccnc2)c(-c2ccnc(NCCO)n2)s1	-5.64
O=C(N1CCOCC1)N1CCN(c2ccnc3ccsc23)CC1	-4.48
Cn1cc(C2CCCN2C(=O)CCn2ccc3ccccc32)cn1 (configuration not stated)	8.84
Cc1noc(C)c1CNC(=O)N(C1CC1)C(C)c1ccco1 (configuration not stated)	5.68
O=C1CN(C(=O)CC2c3ccccc3CCc3ccccc32)CCN1	9.98
Cc1cccn2cc(CNCc3cccc4c3OCCCO4)nc12	15.5
COCc1cc(N(C)Cc2c(C)nn(C)c2C)n2nccc2n1	2.45

SMILES	cytotoxicity at 10 µM [%]
COCCn1cnc2ccc(NC(=O)C(C)C)cc2c1=O	-9.46
CCn1ccnc1CNCC1CCCN1c1cc(NC)ncn1 (configuration not stated)	3.37
CCn1nc(C)cc1C(=O)N1C[C@H]2CCC[C@@]2(COc2ccccn2)C1	0.529
CC(NC(=O)COc1ccccc1I)C1CC1 (configuration not stated)	2.72
O=C(CCc1cccnc1)N(Cc1ccsc1)CC1CCCO1 (configuration not stated)	-11.5
CCS(=O)(=O)c1ccc2c(c1)OCCO2	-1.38
CN1CCN(c2nsc(-c3ccccc3)c2C#N)CC1	1.28
CCn1c(C)nnc1CN(C)C1CCN(Cc2ccccn2)C1 (configuration not stated)	1.8
Cc1cccnc1CNc1ccc(C(=O)N2CCc3ccccc32)cn1	-0.608
CS(=O)(=O)N1CC2(CCCN(C3COC3)C2)Cc2ccccc21 (configuration not stated)	5.15
O=C(COc1ccc2c(c1)CCC2)N1CCCC(n2cccn2)C1 (configuration not stated)	-2.58
COCCN(C)C[C@H]1CC[C@@H](Cc2ccc3c(cnn3C)c2)O1	0.255
Cc1cc(N2CCCCC2)nc(N(CCO)CCO)c1C#N	-7.32
Cn1cc(S(=O)(=O)N2CCCC2Cn2ccnc2)cc1C(N)=O (configuration not stated)	2.8
Cc1ncsc1C(=O)NCCOc1ncc(Cl)cc1Cl	7.67
CC(C)NC(=O)CN1CCN(CC2CCOc3ccccc3C2)CC1 (configuration not stated)	-1.72
Cn1cc(C(NCCc2ccccn2)c2cccc(F)c2)cn1 (configuration not stated)	9.73
Cc1noc(C)c1CCC(=O)N1CCn2cccc2C1C (configuration not stated)	-0.376
CCN1CCC[C@@H]1CNC(=O)c1cc(COc2ccccc2)[nH]n1	0.635
CCCS(=O)(=O)NC1CCc2c(ccc(=O)n2CC2CC2)C1 (configuration not stated)	-67.3
CCCNC(=O)c1ccc2c(c1)C(=O)N(CC(C)C)C2=O	-10.2
NCc1cccc(-c2cccnc2C(=O)NCCN2CCCC2)c1	-6.9
CC(=O)N1N=C(c2ccccc2)OC1C(=O)NCCN(C(C)C)C(C)C (configuration not stated)	0.238

SMILES	cytotoxicity at 10 µM [%]
CCCc1nc(CN2CCCC2Cn2cncn2)cs1 (configuration not stated)	-9.39
CC(C)c1nccn1C1CCCN(C(=O)c2cccc3c2OCO3)C1 (configuration not stated)	-7.71
COc1ccc(C(CNC(=O)c2cnc(C)cn2)N2CCOCC2)cc1 (configuration not stated)	3.04
CC(C)S(=O)(=O)c1nnc(CCNC(=O)OC(C)(C)C)o1	9.28
c1cncc(C(Cn2cnnc2)N2CCOCC2)c1 (configuration not stated)	-5.11
O=S(=O)(c1ccc(F)cc1)n1cc(Cl)cn1	0.0667
Cn1cnnc1C1CCCN(C(=O)c2ccc3c(c2)OCCCO3)C1 (configuration not stated)	3.66
CC(C)c1cc(C(=O)N2CC[C@@H](c3ccc4c(c3)OCO4)[C@H](O)C2)[nH]n1	3.29
CC(C)OCCCNC(=O)CS(=O)(=O)Cc1ccc(C(C)C)cc1	0.239
O=C(c1cc(C2CC2)[nH]n1)N1CCN(Cc2ccc3c(c2)OCO3)CC1	-2.32
N#Cc1ccsc1N1CCC(Sc2ccncc2)C1=O (configuration not stated)	-15.7
O=S(=O)(Cc1nc(C2CC2)no1)c1ccccc1F	8.11
CCN(CC)c1ccc(NS(=O)(=O)c2cccnc2)cn1	3.8
O=C(Cc1csc(-c2cccc(Cl)c2)n1)NCc1cccc(C(=O)O)c1	-0.0616
CC(C)(NCC(=O)NCC1CC1)c1ccc2c(c1)OCCO2	-9.8
CN(Cc1nnc2ccccn12)C(=O)CCNC(=O)C(C)(C)C	12.5
O=C(NCc1nc2cc(F)ccc2[nH]1)c1ccc[nH]1	11.9
CCC(O)CN(CC(=O)NC(=O)NC1CC1)c1ccccc1 (configuration not stated)	-2.48
COC(=O)c1ccc(N2CCN(C(=O)c3ccc(=O)n(C)c3)CC2)cc1	-43.9
Cc1cn2c(=O)c(-c3ccnc(N[C@@H]4CCOC4)n3)cnc2s1	-9.19
